Laboratory results taken from ChEMBL document CHEMBL3526151, “Reversible disulfide formation of the glutamate carboxypeptidase II inhibitor E2072 results in prolonged systemic exposures in vivo” (Drug Metab Dispos, 2012).

How the values were obtained:
[1] = Tmax in Sprague-Dawley rat at 10 mg/kg, po administered via gavage measured under fed conditions by LC-MS/MS analysis; format: ADME, organism-based; design: dose 10 mg/kg, route oral; conditions: in vivo
Procedure, shortened: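 Nonfasted male Sprague-Dawley rats gavaged once at 10 mg/kg in 50 mM HEPES-buffered saline pH 7.4. Blood into heparin/NEM tubes at 0, 0.25, 0.5, 1, 2, 4, 6, 8 and 24 h. Plasma analysed by LC-MS/MS; Tmax taken as the observed value.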

[2] = Apparent oral clearance in Sprague-Dawley rat at 10 mg/kg, po administered via gavage measured under fed conditions by LC-MS/MS analysis; format: ADME, organism-based; design: dose 10 mg/kg, route oral; conditions: in vivo
Procedure, shortened: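 Nonfasted male Sprague-Dawley rats given a single 10 mg/kg oral dose in 50 mM HEPES buffered saline, pH 7.4. Plasma collected 0.25–24 h into heparin/NEM tubes and assayed by LC-MS/MS. Noncompartmental parameters derived, including Cl/F and Vd/F. Mean ± S.D., n = 6–9.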

[3] = Tmax in Sprague-Dawley rat at 10 mg/kg, iv by LC-MS/MS analysis; format: ADME, organism-based; design: dose 10 mg/kg, route intravenous; conditions: in vivo
[4] = Clearance in Sprague-Dawley rat at 10 mg/kg, iv by LC-MS/MS analysis; format: ADME, organism-based; design: dose 10 mg/kg, route intravenous; conditions: in vivo
Procedure, shortened: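 Male Sprague-Dawley rats dosed intravenously at 10 mg/kg (n = 6). Blood sampling extended to 7 days into heparin tubes containing NEM. Plasma assayed for parent and homodisulfide by LC-MS/MS, calibration range 1–5000 ng/ml. Noncompartmental analysis, t1/2 = 0.693/λz. Mean ± S.D.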

[5] = tested on: Cynomolgus monkey; assay: AUC(0 to infinity) in cynomolgus monkey at 5 mg/kg, po by LC-MS/MS analysis; format: ADME, organism-based, Macaca fascicularis, Plasma; design: dose 5 mg/kg, route oral, time infinity; conditions: in vivo
Procedure, shortened: (§1)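 Cynomolgus monkeys (n = 3) dosed orally at a nominal 5 mg/kg in TCEP-treated 50 mM HEPES solution. Blood taken via iliac or femoral arterial cannula up to 9 days into heparin/NEM tubes. Plasma analyzed by LC-MS/MS. Cl/F and Vd/F derived noncompartmentally.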

[6] = tested on: Cynomolgus monkey; assay: Apparent oral clearance in cynomolgus monkey at 5 mg/kg, po by LC-MS/MS analysis; format: ADME, organism-based, Macaca fascicularis; design: dose 5 mg/kg, route oral; conditions: in vivo; procedure, shortened: as §1
[7] = tested on: Rattus norvegicus; assay: Toxicity in Sprague-Dawley rat chronic constriction injury model assessed as paw withdrawal latencies on non-ligated side at 10 mg/kg/day, po; format: organism-based; design: route oral; conditions: in vivo
[8] = Phase 1 metabolic stability in monkey liver microsomes assessed as compound remaining at 10 uM measured for 1 hr by LC-MS/MS analysis; format: ADME, Macaca mulatta; conditions: rhesus monkey, read-out: Stability
Procedure, shortened: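 Liver microsomes (0.5 mg/ml) were incubated with 10 µM compound (final) in 100 mM potassium phosphate, pH 7.4. An NADPH-regenerating system was present: 1.3 mM NADPH, 3.3 mM glucose 6-phosphate, 3.3 mM MgCl2, 0.4 U/ml G6PDH and 50 µM sodium citrate. Runs were in duplicate, with samples taken up to 1 h and quenched with acetonitrile containing internal standard. Loss of compound was followed by LC-MS/MS.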

[9] = Phase 2 metabolic stability in mouse liver microsomes assessed as compound remaining at 10 uM measured for 1 hr by LC-MS/MS analysis in absence of cofactors; format: ADME; conditions: read-out: Stability
Procedure, shortened: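 Glucuronidation in liver microsomes of the named species, 0.5 mg/ml protein, compound at 10 μM final, in 50 mM Tris-HCl pH 7.5 with 8 mM MgCl2 and 25 μg/ml alamethicin. Preincubated at 37°C, then started with 2 mM UDPGA (final); cofactor-free controls run alongside. Duplicate reactions, sampled up to 1 h, quenched with cold acetonitrile plus internal standard; disappearance followed by LC-MS/MS.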

[10] = Phase 2 metabolic stability in monkey liver microsomes assessed as compound remaining at 10 uM measured for 1 hr by LC-MS/MS analysis in absence of cofactors; format: ADME, Macaca mulatta; conditions: rhesus monkey, read-out: Stability
Procedure, shortened: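 Cofactor-free controls were run for each microsomal incubation: 0.5 mg/ml liver microsomes with 10 µM compound, omitting cofactors, so that cofactor-independent degradation could be measured. Samples were taken up to 1 h, quenched with acetonitrile containing internal standard, and the percent remaining was determined by LC-MS/MS.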

[11] = Metabolic stability in Sprague-Dawley rat plasma assessed as compound remaining at 10 uM after 1 hr by LC-MS/MS analysis; format: ADME, cell-free; conditions: read-out: Stability
Procedure, shortened: (§2)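 Compound at 5 and 10 µM was incubated at 37°C in Sprague-Dawley rat or cynomolgus monkey plasma. Aliquots taken at 0, 30 and 60 min were quenched with acetonitrile and analyzed by LC-MS/MS. Percent remaining = analyte/internal-standard area ratio at time t divided by that at time 0.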

[12] = Metabolic stability in cynomolgus monkey plasma assessed as compound remaining at 5 to 10 uM after 1 hr by LC-MS/MS analysis; format: ADME, cell-free, Macaca fascicularis; conditions: read-out: Stability; procedure, shortened: as §2
[13] = Protein binding in cynomolgus monkey serum at 10 uM after 1 hr by LC-MS/MS analysis; format: ADME, Macaca fascicularis; conditions: read-out: PB (converted)
Procedure, shortened: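 Serum from the named species spiked to 10 μM and held 1 h at 37°C, then ultrafiltered through a 5000 Da cutoff device (45 min, 37°C, 1800g). Filtrate and unfiltered serum extracted and measured by LC-MS/MS; % bound = 100 − (Cu/Cs × 100).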

[14] = Cmax in Sprague-Dawley rat at 1 mg/kg, po administered via gavage measured under fasted conditions by LC-MS/MS analysis; format: ADME, organism-based; design: dose 1 mg/kg, route oral; conditions: in vivo
Procedure, shortened: (§3)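 Fasted male Sprague-Dawley rats (280–330 g) received 0.1, 1, 10 or 30 mg/kg by oral gavage in 50 mM HEPES buffered saline, pH 7.4. Blood drawn at 0.25–24 h into heparin/NEM tubes; plasma analyzed by LC-MS/MS. Cmax taken as observed. AUC by linear trapezoidal rule with extrapolation by λz. Cl/F and Vd/F reported. Mean ± S.D., n = 4–9.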

[15] = AUC(0 to last) in Sprague-Dawley rat at 0.1 mg/kg, po administered via gavage measured under fasted conditions by LC-MS/MS analysis; format: ADME, organism-based; design: time 0 - last, dose 0.1 mg/kg, route oral; conditions: plasma; procedure, shortened: as §3
[16] = AUC(0 to last) in Sprague-Dawley rat at 10 mg/kg, po administered via gavage measured under fasted conditions by LC-MS/MS analysis; format: ADME, organism-based; design: time 0 - last, dose 10 mg/kg, route oral; conditions: plasma; procedure, shortened: as §3
[17] = Clearance in Sprague-Dawley rat at 1 mg/kg, iv administered as bolus injection measured under fasted conditions by LC-MS/MS analysis; format: ADME, organism-based; design: dose 1 mg/kg, route intravenous; conditions: in vivo
Procedure, shortened: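 Male Sprague-Dawley rats (280–330 g), jugular vein cannulated, fasted overnight until 4 h post-dose. Single tail-vein bolus of 0.1, 1, 10 or 30 mg/kg in 50 mM HEPES buffered saline, pH 7.4. Blood drawn 0–24 h into heparin tubes containing NEM. Plasma quantified by LC-MS/MS after NEM derivatization. Noncompartmental analysis: AUClast by linear trapezoidal rule, Cl = dose/AUC0-∞. Mean ± S.D., n = 4–9.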

[18] = Apparent volume of distribution in Sprague-Dawley rat at 1 mg/kg, po administered via gavage measured under fasted conditions by LC-MS/MS analysis; format: ADME, organism-based; design: dose 1 mg/kg, route oral; conditions: in vivo; procedure, shortened: as §3
[19] = Half life in Sprague-Dawley rat at 0.1 mg/kg, iv administered as bolus injection measured under fasted conditions by LC-MS/MS analysis; format: ADME, organism-based; design: dose 0.1 mg/kg, route intravenous; conditions: in vivo
[20] = Half life in Sprague-Dawley rat at 1 mg/kg, iv administered as bolus injection measured under fasted conditions by LC-MS/MS analysis; format: ADME, organism-based; design: dose 1 mg/kg, route intravenous; conditions: in vivo
[21] = Oral bioavailability in Sprague-Dawley rat at 0.1 mg/kg administered via gavage measured under fasted conditions by LC-MS/MS analysis; format: ADME, organism-based; conditions: in vivo

Tmax [1]: 0.29 h
CL/F [2]: 5 mL/min/kg
Tmax [3]: 6.6 min
clearance [4]: 2 mL/min/kg
AUC [5]: 24935.6 ng·h/mL
CL/F [6]: 0.95 mL/min/kg
remaining at 1 h, 10 µM [8]: > 90%
remaining at 1 h, 10 µM [9]: > 90%
remaining at 1 h, 10 µM [10]: > 90%
remaining at 1 h, 10 µM [11]: 64.5%
remaining at 1 h, up to 10 µM [12]: > 90%
fraction unbound at 1 h, 10 µM [13]: 0.101
Cmax [14]: 1100 ng/mL
AUC(0-t) [15]: 268 ng·h/mL
AUC(0-t) [16]: 33400 ng·h/mL
clearance [17]: 0.833 mL/min/kg
Vd/F [18]: 1.65 L/kg
half-life [19]: 2.3 h
half-life [20]: 3.25 h
bioavailability [21]: 17.4%
Compound: O=C(O)c1cccc(-c2cccc(CCS)c2C(=O)O)c1
Activity [7]: Non-toxic
